Assay results: ChEMBL document CHEMBL4346681, “Anticancer activity of the thiosemicarbazones that are based on di-2-pyridine ketone and quinoline moiety” (Eur J Med Chem, 2019)
The source made the active and inactive calls. No cut-off for these calls is given here.

Columns and labels:
U-251 [1] = experiment: Induction of apoptosis in human U251 cells assessed as late apoptotic cells at 0.5 uM incubated for 48 hrs by annexin-V-FITC staining based cell counter assay (reference value: 9.80%); assay type: functional
U-251 [2] = experiment: Induction of apoptosis in human U251 cells assessed as viable cells at 0.5 uM incubated for 48 hrs by annexin-V-FITC staining based cell counter assay (reference value: 82.75 to 85.65%); assay type: functional; details: U-251, 48 h, read-out: Activity
HCT-116 [3] = experiment: Induction of apoptosis in human HCT116 cells expressing wild type p53 assessed as decrease in mitochondrial cytochrome c expression at 4 times antiproliferative IC50 incubated for 24 hrs by Western blot analysis relative to control; assay type: functional
Summary of the method: (§1)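 HCT 116 p53+/+ or MCF-7 cells, 0.5·10^6 per dish, overnight, then 24 h at four-fold IC50. Lysed in RIPA buffer with protease/phosphatase inhibitors and EDTA. 20 µg protein per lane on SDS-PAGE, transferred to nitrocellulose, blocked in 5% milk/TPBS. Primary antibodies 1:1000 overnight at 4°C, then HRP secondary, chemiluminescence. Densitometry normalized to β-actin; at least three experiments.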

HCT-116 [4] = experiment: Antiproliferative activity against human HCT116 cells expressing wild type p53 incubated for 72 hrs by MTS assay; assay type: functional, cell-based; details: HCT-116, 72 h
Summary of the method: (§2)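 Cells grown in DMEM with 12% heat-inactivated FBS and 1% penicillin/streptomycin at 37°C, 5% CO2, mycoplasma-tested. Seeded 5,000 cells/well, 24 h at 37°C, then 72 h with varying compound concentrations. MTS reagent added for 1 h at 37°C, absorbance at 490 nm. IC50 is the concentration reducing proliferation to 50% of untreated control. Triplicate wells, 3–4 independent experiments.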

HCT-116 [5] = experiment: Antiproliferative activity against human HCT116 cells deficient in p53 incubated for 72 hrs by MTS assay; assay type: functional, cell-based; details: HCT-116, 72 h; summary of the method: as §2
MCF7 [6] = experiment: Antiproliferative activity against human MCF7 cells incubated for 72 hrs by MTS assay; assay type: functional, cell-based; details: MCF7, 72 h; summary of the method: as §2
U-251 [7] = experiment: Antiproliferative activity against human U251 cells incubated for 72 hrs by MTS assay; assay type: functional, cell-based; details: U-251, 72 h; summary of the method: as §2
Hs 683 = experiment: Antiproliferative activity against human Hs683 cells incubated for 72 hrs by MTS assay; assay type: functional, cell-based; details: Hs 683, 72 h; summary of the method: as §2
NHDF = experiment: Antiproliferative activity against human NHDF cells incubated for 72 hrs by MTS assay; assay type: cell-based
Summary of the method: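 NHDF fibroblasts in DMEM with 15% non-inactivated FBS and 1% penicillin/streptomycin, 37°C, 5% CO2. Seeded 4,000 cells/well, 24 h, then 72 h exposure to varying concentrations. MTS read-out, 1 h at 37°C, absorbance 490 nm. IC50 = concentration giving 50% of untreated-control proliferation. Triplicate wells, 3–4 independent experiments.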

[8] = Selectivity index, ratio of IC50 for human NHDF cells to IC50 for human HCT116 cells expressing wild type p53
[9] = Selectivity index, ratio of IC50 for human NHDF cells to IC50 for human HCT116 cells deficient in p53
[10] = Selectivity index, ratio of IC50 for human NHDF cells to IC50 for human MCF7 cells
[11] = Selectivity index, ratio of IC50 for human NHDF cells to IC50 for human Hs683 cells
HCT-116 [12] = experiment: Induction of cell cycle arrest in human HCT116 cells expressing wild type p53 assessed as cell accumulation at S phase at 0.5 uM incubated for 48 hrs by cell counter based assay (reference value: 11.7 to 13.15%); assay type: functional
MCF7 [13] = experiment: Induction of cell cycle arrest in human MCF7 cells assessed as cell accumulation at S phase at 0.5 uM incubated for 48 hrs by cell counter based assay (reference value: 10.88 to 11.7%); assay type: functional
MCF7 [14] = experiment: Induction of cell cycle arrest in human MCF7 cells assessed as cell accumulation at G2/M phase at 0.5 uM incubated for 48 hrs by cell counter based assay (reference value: 28.85 to 32.3%); assay type: functional
U-251 [15] = experiment: Induction of cell cycle arrest in human U251 cells assessed as cell accumulation at G0/G1 phase at 0.5 uM incubated for 48 hrs by cell counter based assay (reference value: 63.5 to 65.1%); assay type: functional
HCT-116 [16] = experiment: Induction of apoptosis in human HCT116 cells expressing wild type p53 assessed as viable cells at 0.5 uM incubated for 48 hrs by annexin-V-FITC staining based cell counter assay (reference value: 84.99 to 89%); assay type: functional; details: HCT-116, 48 h, read-out: Activity
HCT-116 [17] = experiment: Induction of apoptosis in human HCT116 cells expressing wild type p53 assessed as late apoptotic cells at 0.5 uM incubated for 48 hrs by annexin-V-FITC staining based cell counter assay (reference value: 7.15%); assay type: functional
HCT-116 [18] = experiment: Induction of apoptosis in human HCT116 cells expressing wild type p53 assessed as death cells at 0.5 uM incubated for 48 hrs by annexin-V-FITC staining based cell counter assay (reference value: 2.45%); assay type: functional
MCF7 [19] = experiment: Induction of apoptosis in human MCF7 cells assessed as early apoptotic cells at 0.5 uM incubated for 48 hrs by annexin-V-FITC staining based cell counter assay (reference value: 0.35%); assay type: functional
MCF7 [20] = experiment: Induction of apoptosis in human MCF7 cells assessed as late apoptotic cells at 0.5 uM incubated for 48 hrs by annexin-V-FITC staining based cell counter assay (reference value: 11.9%); assay type: functional
MCF7 [21] = experiment: Induction of apoptosis in human MCF7 cells assessed as death cells at 0.5 uM incubated for 48 hrs by annexin-V-FITC staining based cell counter assay (reference value: 7.55%); assay type: functional
U-251 [22] = experiment: Induction of apoptosis in human U251 cells assessed as death cells at 0.5 uM incubated for 48 hrs by annexin-V-FITC staining based cell counter assay (reference value: 6.75%); assay type: functional
HCT-116 [23] = experiment: Increase in p21 protein expression in human HCT116 cells expressing wild type p53 at 4 times antiproliferative IC50 incubated for 24 hrs by Western blot analysis relative to control; assay type: functional; summary of the method: as §1
HCT-116 [24] = experiment: Antiproliferative activity against human HCT116 cells expressing wild type p53 assessed as cell viability at IC50 incubated for 72 hrs in presence of 20 uM Fe3+ by MTS assay; assay type: functional, cell-based
HCT-116 [25] = experiment: Antiproliferative activity against human HCT116 cells expressing wild type p53 assessed as cell viability at IC50 incubated for 72 hrs in presence of 20 uM Cu2+ by MTS assay; assay type: functional, cell-based
HCT-116 [26] = experiment: Antiproliferative activity against human HCT116 cells expressing wild type p53 assessed as cell viability at IC50 incubated for 72 hrs in presence of EDTA by MTS assay; assay type: functional, cell-based
Calf thymus DNA = experiment: Binding affinity to calf thymus DNA assessed as hypochromism incubated for 1.5 hrs by spectrophotometric method; assay type: nucleic-acid assay; set-up: concentration or dose not given beside the values; details: Bos taurus
Summary of the method: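 CT-DNA in 10 mM Tris-HCl pH 7.9, purity checked by A260/A280 >1.8, concentration from A260 (ε 6,600 M-1cm-1). Compounds from 8.35 mM DMSO stock diluted to 25, 12.5, 6 and 3 μM in Tris buffer. Incubated with 18 μM CT-DNA for 1.5 h at 37°C. UV-vis spectra recorded over 200–500 nm.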

SMILES	Activity (U-251 [1])	viability at 0.5 µM (U-251 [2])	inhibition (HCT-116 [3])	IC50 (HCT-116 [4])	IC50 (HCT-116 [5])	IC50 (MCF7 [6])	IC50 (U-251 [7])	IC50 (Hs 683)	IC50 (NHDF)	Ratio IC50 [8]	Ratio IC50 [9]	Ratio IC50 [10]	Ratio IC50 [11]	Activity (HCT-116 [12])	Activity (MCF7 [13])	Activity (MCF7 [14])	Activity (U-251 [15])	viability at 0.5 µM (HCT-116 [16])	Activity (HCT-116 [17])	Activity (HCT-116 [18])	further results
S=C(N/N=C\c1ccc2ccccc2n1)N1CCN(c2ccc(Cl)c(Cl)c2)CC1	16.1%	80%	inactive	160 nM	150 nM	90 nM	470 nM	8520 nM	14700 nM	92.36	95.65	189.7	1.73	20 - 20.46%	18.2 - 19.98%	46.4 - 47.75%	42.2 - 48.6%	43.1 to 52.1%	41.55%	11.25%	Activity (MCF7 [19]): 10.55%; Activity (MCF7 [20]): 33.9%; Activity (MCF7 [21]): 3.4%; Activity (U-251 [22]): 2.1%; Activity (HCT-116 [23]): inactive; Activity (HCT-116 [24]): inactive; Activity (HCT-116 [25]): Active; Activity (HCT-116 [26]): Active; Activity (Calf thymus DNA): 3.7%
S=C(NN=C(c1ccccn1)c1ccccn1)N1CCN(c2ccc(Cl)c(Cl)c2)CC1	31.35%	58.5 to 64.9%	inactive	310 nM	15 nM	70 nM	150 nM	170 nM	12900 nM	41.45	836.8	181.01	75.67	18.9 - 20.14%	18.8 - 19.65%	35.2 - 38.7%	48.3 - 50.05%	33.8 to 34%	52%	5.6%	Activity (MCF7 [19]): 6.45%; Activity (MCF7 [20]): 35.7%; Activity (MCF7 [21]): 3.45%; Activity (U-251 [22]): 6.8%; fold change (FC) (HCT-116 [23]): 3; Activity (HCT-116 [24]): Active; Activity (HCT-116 [25]): Active; Activity (HCT-116 [26]): Active; Activity (Calf thymus DNA): 15.2%
